# A selection: hits, their analogues and other compounds. The true share with any hit is near 2%.
# TRPN1 ag: zebrafish TRPN1 (NompC) channel agonism; HEK293 zebrafish TRPN1-YFP, Fluo-8 calcium fluorescence; 100% = response to 87 µM carbachol; activation, % at 3 µM; 220,000 tested, 0.18% active;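 active = activation above its plate's cutoff, the mean activation of test wells on that plate plus 3 SD, cut at about 19% in these data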;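 note: 0% = DMSO alone and 100% = 87 µM carbachol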
#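 Assay system: Zebrafish TRPN1-YFP in HEK293 cells | Incubation: Dye loading 1 h at 37 °C, then 30 min room temperature | Measured by: Kinetic Fluo-8 fluorescence, ex 470-495, em 515-575 nm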
# TRPML3 agonist: human mucolipin-3 channel agonism | Q8TDD5 | HEK293 TRPML3-YFP, Fluo-8 calcium fluorescence; 100% = the carbachol control signal | activation, % at 3 µM | 220,000 tested, 0.29% active | AID 1448;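 active = activation above its plate's cutoff, the mean activation of the plate's test wells plus 3 SD, cut at about 12% in these data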;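 note: 0% = DMSO only wells and 100% = carbachol wells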
#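 Test system – HEK293 line with stable expression of human TRPML3-YFP channel · Control set – carbachol 87 µM final as high control (100%), DMSO as low control (0%) · Signal – Fluo-8 calcium dye fluorescence, ex 470-495, em 515-575 nm · Incubation – 1-h 37 °C dye load, 5-s basal, 120-s post-compound reads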
# CRFR2-BP ag: agonists of human CRF-binding protein/CRF-R2 receptor complex; activation, % at 13.2 µM; HEK293 CRF-R2/CRF-BP, calcium dye fluorescence (FLIPR); percent of saturating CRF peptide response; 350,000 tested, 0.46% active; AID 588473;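 active = activation of at least 50%, plus an integration ratio under a set limit after plate pattern correction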;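 note: plate controls were neutral control wells without compound for no effect and CRF at EC100 for full effect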
# CRFBP-R2 block: blocks CRF-induced signaling of the CRF-BP/CRF-R2 complex; HEK293 CRF-R2/CRF-BP, CRF-induced calcium fluorescence; 350,000 tested, 0.59% active; inhibition, % at 11.8 µM; AID 588475;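 active = inhibition of the ligand-induced calcium signal above about 50% at the single tested concentration, limit read from the data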
# GPR7 antag: human neuropeptides B/W receptor 1 antagonism; 290,000 tested, 1.1% active; inhibition, % at 4.4 µM; GPR7-expressing cells, fluorescence antagonist assay; AID 1861; in the data active = inhibition above about 16%, passing the limit was not always enough;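 note: cells stimulated with the agonist NPW; 0% = agonist with vehicle and 100% = vehicle without agonist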
# Target sequence (P48145 whole entry, looked up): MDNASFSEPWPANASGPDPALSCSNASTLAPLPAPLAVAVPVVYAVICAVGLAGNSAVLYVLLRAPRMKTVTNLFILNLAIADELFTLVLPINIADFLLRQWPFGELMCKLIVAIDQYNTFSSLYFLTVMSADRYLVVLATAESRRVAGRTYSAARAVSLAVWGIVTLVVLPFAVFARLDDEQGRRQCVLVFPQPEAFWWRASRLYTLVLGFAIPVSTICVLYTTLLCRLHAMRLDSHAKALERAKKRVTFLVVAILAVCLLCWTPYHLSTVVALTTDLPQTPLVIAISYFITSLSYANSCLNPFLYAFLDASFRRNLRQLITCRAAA
# * marks the source's active call; other numbers are inactive results; · = no result shown; ! = not active in a repeat.
SMILES,TRPN1 ag,TRPML3 agonist,CRFR2-BP ag,CRFBP-R2 block,GPR7 antag
CCOc1ccc(NC(=O)C(=O)NCCN2CCN(C(=O)c3ccc(C)cc3)CC2)cc1,·,·,-1,5,-5
Cc1ccc(C)c(NC(=S)Nc2ncccc2C)c1,-1,0,1,124*,-6
Cc1ccc(S(=O)(=O)Nc2ccccc2N2CCCCC2)cc1,·,·,10,-10,·
Cc1ccc2[nH]c3c(c2c1)CCC3=O,-1,0,0,-11,-1
O=C1CC(c2ccccc2)(c2ccccc2)c2ccccc21,·,·,-2,25,·
CC[C@@H](C)[C@H](NC(=O)OC(C)(C)C)c1nnc(S(=O)(=O)Cc2cc(C)ccc2C)o1,1,4,12,28,24*
CCOc1c(C)cc(-c2ncccc2O)cc1C,-1,-1,-4,52*!,12
COc1ccc(C(=O)Nn2c(CC(C)C)nc3cc(Cl)ccc3c2=O)c(OC)c1,·,·,0,-1,-9
NC(=O)c1ccsc1NC(=O)COC(=O)c1nc(Cl)ccc1Cl,·,·,1,1,·
CCCN1C(=O)S/C(=C/c2ccc(N3CCOCC3)o2)C1=O,10,4,61*,-29,2
Cc1ccc(S(=O)(=O)N2CCC(=O)N(C(COCc3ccc(C(F)(F)F)cc3)Cc3ccccc3)CC2)cc1 (configuration not stated),1,0,62*,-20,16
CCC(C)[C@H](NC(=O)[C@@H]1Cc2ccccc2CN1C(=O)OC(C)(C)C)C(=O)NCC1CCC(C(=O)O)CC1 (some centres not stated),0,0,-3,81*,-7
CN(C(=O)c1ccccc1OCc1ccc(F)cc1)c1c(N)n(Cc2ccccc2)c(=O)[nH]c1=O,·,·,0,1,·
Cc1ccc(CS(=O)Cc2ccc(C(=O)N3CCN(c4cccc(C)c4C)CC3)o2)cc1 (configuration not stated),·,·,-3,3,·
COc1ccc(S(=O)(=O)N(C)c2ccc(C(=O)NC3CCCC3)cc2)cc1,1,0,-2,-25,-8
CN(C)c1ccc(/C=N/N(CCO)C2=NS(=O)(=O)c3ccccc32)cc1,·,·,140*,-135,4
COc1ccc(-c2ccnc(SCC(=O)N3CCN(c4ccccc4)CC3)n2)cc1,0,1,-6,61*,-25
COc1ccc(C(=O)/C(C#N)=N/Nc2ccccc2[N+](=O)[O-])cc1,5,3,23,61*,11
CCOC(=O)c1ccccc1NC(=O)COC(=O)c1ccc(OCC(=O)N2CCOCC2)c(OCC)c1,·,·,0,4,·
O=C(Nc1nnc(-c2cccs2)o1)c1cccc(C(F)(F)F)c1,21*,1,81*,24,7
COc1ccccc1N1CCN(C(=O)/C=C/c2ccc(C)cc2)CC1,-2,0,-1,3,1
CCN(CC)C1Oc2cc3c(cc2C(c2cc(OC)c(O)c(OC)c2)C1C)OCO3 (configuration not stated),·,·,1,-40,·
C[C@H](NC(=O)c1nc[nH]c1C(=O)N[C@@H](C)c1ccccc1)c1ccccc1,·,·,-1,-3,·
O=C(COC(=O)/C=C/c1ccccc1Cl)NC(=O)NCc1ccccc1,·,·,3,-5,·
CCN(CC)S(=O)(=O)c1cc(C(=O)Nc2ccncc2)ccc1Cl,10,5,16,-12,1
SMILES,TRPN1 ag,TRPML3 agonist,CRFR2-BP ag,CRFBP-R2 block,GPR7 antag
O=C(O)c1cccc(-c2ccc(/C=c3/sc4nc5ccccc5n4c3=O)o2)c1,4,2,69*,-55,-9
Oc1sc(C=Nc2ccccc2)c2ccccc12,6,3,123*,-228,-10
CCc1ccccc1SCc1noc(C(=O)NCC2CCCO2)c1C(=O)O (configuration not stated),1,0,0,-2,1
CCCCCCCCNC(=O)/C(C#N)=C/c1ccccc1[N+](=O)[O-],0,3,62*,-97,-10
CC#CCCC(=O)N1C=Cc2ccccc2C1C#N (configuration not stated),2,1,-1,56*,-2
O=C(CSc1nnc2scc(-c3ccccc3)n12)N1CCN(Cc2ccccc2)CC1,-1,1,-3,7,8
CC(=O)c1sc(NC(=O)CCS(=O)(=O)c2ccc(Cl)cc2)nc1C,·,·,-1,62*,·
CCCCC1(C)OC(=O)C(=Cc2ccc(-c3ccc(Cl)c(C(=O)O)c3)o2)C(=O)O1 (configuration not stated),-1,-1,4,61*,15
O=C(Nc1ccccc1)Nc1ccc(F)c([N+](=O)[O-])c1,20*,10,23,40,33*
Cc1cnc(=O)[nH]c1SCc1ccc([N+](=O)[O-])cc1,·,·,-1,13,2
O=C(CC1C(=O)NCCN1C(=S)Nc1ccccc1)Nc1ccc2c(c1)OCCO2 (configuration not stated),1,0,3,-12,-4

# Bioassay records (PubChem)
